# Experiments:
# Cannabinoid receptor 1 [1] = molecular target: T1, Cannabinoid receptor 1 (Homo sapiens, UniProt P21554); assay: Agonist activity at human CB1 receptor expressed in HEK293 EBNA cells by [35S]GTPgamma binding assay; type: functional, cell-based
# Cannabinoid receptor 1 [2] = molecular target: T1, Cannabinoid receptor 1; assay: Displacement of [3H]-CP55,940 from human CB1 receptor expressed in HEK293 cells; type: cell-based
# [3] = Metabolic stability in human liver microsomes; type: ADME, Microsome; details: read-out: Stability
# [4] = Ratio of drug uptake in brain to plasma of Sprague-Dawley rat at 1 mg/kg, sc; type: ADME, organism-based; set-up: dose 1 mg/kg, route subcutaneous; details: read-out: BPR
# Cannabinoid receptor 2 = Cannabinoid receptor 2 (Homo sapiens, UniProt P34972); assay: Binding affinity to human CB2 receptor
# [5] = Metabolic stability in rat liver microsomes; type: ADME, Microsome; details: read-out: Stability
# [6] = Aqueous solubility of the compound at pH 7.4; type: physicochemical
# [7] = Apparent permeability across human Caco2 cells; type: ADME, cell-based; details: Caco-2
# [8] = molecular target: Cannabinoid receptor 1 (Rattus norvegicus) (UniProt P20272); assay: Agonist activity at CB1 receptor in rat brain tissue relative to control; type: functional, tissue-based
# Cannabinoid receptor 1 [9] = molecular target: Cannabinoid receptor 1 (Rattus norvegicus, UniProt P20272); assay: Agonist activity at CB1 receptor in rat brain tissue; type: functional, tissue-based
# [10] = molecular target: Voltage-gated inwardly rectifying potassium channel KCNH2 (Homo sapiens, UniProt Q12809); assay: Inhibition of human Erg by voltage ion flux electrophysiological assay
# [11] = Dissociation constant, pKa of the compound; type: physicochemical
# Cannabinoid receptor 1 [12] = molecular target: T1, Cannabinoid receptor 1; assay: Partial agonist activity at human CB1 receptor expressed in HEK293 EBNA cells by [35S]GTPgamma binding assay; type: functional, cell-based
# In short: (§1)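 Membranes from HEK293 EBNA cells stably transfected with cloned human CB1; agonism read out as [35S]GTPγS binding, EC50 determined; Emax expressed relative to Win55,212-2 as reference agonist. Mean of at least 2 independent measurements.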
# Cannabinoid receptor 1 [13] = molecular target: T1, Cannabinoid receptor 1; assay: Partial agonist activity at human CB1 receptor expressed in HEK293 EBNA cells by [35S]GTPgamma binding assay relative to Win55,212-2; type: functional, cell-based; in short: as §1
# Sequence of Voltage-gated inwardly rectifying potassium channel KCNH2 (Q12809 whole entry): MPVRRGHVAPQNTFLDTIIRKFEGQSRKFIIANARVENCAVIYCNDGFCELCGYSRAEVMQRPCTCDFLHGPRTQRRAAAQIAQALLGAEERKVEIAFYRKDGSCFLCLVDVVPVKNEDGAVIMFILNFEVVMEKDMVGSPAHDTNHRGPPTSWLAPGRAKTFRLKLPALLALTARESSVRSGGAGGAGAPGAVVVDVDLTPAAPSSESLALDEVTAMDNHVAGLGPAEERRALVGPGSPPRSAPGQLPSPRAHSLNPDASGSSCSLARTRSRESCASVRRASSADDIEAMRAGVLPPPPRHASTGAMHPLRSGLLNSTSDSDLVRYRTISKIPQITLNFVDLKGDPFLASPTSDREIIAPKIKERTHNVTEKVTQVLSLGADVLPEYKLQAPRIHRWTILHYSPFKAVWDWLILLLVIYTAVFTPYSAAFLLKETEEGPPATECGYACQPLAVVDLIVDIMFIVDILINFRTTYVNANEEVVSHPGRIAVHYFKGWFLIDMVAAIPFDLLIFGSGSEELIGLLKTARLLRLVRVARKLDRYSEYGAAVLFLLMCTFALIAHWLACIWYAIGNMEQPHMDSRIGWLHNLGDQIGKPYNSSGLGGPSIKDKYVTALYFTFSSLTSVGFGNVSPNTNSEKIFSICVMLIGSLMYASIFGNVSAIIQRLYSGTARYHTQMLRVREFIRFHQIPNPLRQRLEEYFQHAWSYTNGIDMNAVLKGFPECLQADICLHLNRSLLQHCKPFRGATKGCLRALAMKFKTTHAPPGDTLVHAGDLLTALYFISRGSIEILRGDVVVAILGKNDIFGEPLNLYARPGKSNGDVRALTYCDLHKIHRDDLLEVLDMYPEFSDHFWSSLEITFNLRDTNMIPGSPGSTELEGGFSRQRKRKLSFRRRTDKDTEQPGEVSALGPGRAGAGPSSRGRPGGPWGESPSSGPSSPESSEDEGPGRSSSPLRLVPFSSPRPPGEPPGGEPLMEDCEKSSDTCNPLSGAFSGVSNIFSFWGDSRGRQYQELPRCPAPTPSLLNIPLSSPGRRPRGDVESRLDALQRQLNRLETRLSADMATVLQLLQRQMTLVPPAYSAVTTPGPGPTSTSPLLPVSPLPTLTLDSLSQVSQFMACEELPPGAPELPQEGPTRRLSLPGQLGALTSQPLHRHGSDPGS
# T1 sequence (P21554 whole entry): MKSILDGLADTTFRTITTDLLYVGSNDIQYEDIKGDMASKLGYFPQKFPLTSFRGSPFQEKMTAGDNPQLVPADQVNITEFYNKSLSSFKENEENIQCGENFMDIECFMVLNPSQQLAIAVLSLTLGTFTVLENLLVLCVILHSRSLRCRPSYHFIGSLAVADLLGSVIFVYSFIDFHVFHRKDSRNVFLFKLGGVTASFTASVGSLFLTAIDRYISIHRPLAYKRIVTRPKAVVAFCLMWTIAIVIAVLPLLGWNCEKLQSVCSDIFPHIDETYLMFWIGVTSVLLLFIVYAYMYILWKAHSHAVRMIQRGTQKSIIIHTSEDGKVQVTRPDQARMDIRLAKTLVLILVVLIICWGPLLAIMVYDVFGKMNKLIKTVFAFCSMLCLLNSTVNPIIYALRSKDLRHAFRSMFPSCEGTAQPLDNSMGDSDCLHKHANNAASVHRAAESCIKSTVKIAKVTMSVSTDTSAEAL
# Sequence of Cannabinoid receptor 2 (P34972 whole entry): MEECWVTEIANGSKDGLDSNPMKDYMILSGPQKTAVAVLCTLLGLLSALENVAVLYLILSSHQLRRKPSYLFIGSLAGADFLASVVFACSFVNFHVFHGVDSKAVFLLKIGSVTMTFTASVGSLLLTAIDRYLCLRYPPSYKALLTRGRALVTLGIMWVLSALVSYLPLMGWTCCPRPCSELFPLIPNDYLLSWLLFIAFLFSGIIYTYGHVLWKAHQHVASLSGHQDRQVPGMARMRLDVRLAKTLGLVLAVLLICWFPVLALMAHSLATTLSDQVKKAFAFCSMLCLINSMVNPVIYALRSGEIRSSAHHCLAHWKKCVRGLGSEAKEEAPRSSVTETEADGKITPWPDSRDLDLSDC
# Sequence of Cannabinoid receptor 1 (Rattus norvegicus, UniProt P20272) (P20272 whole entry): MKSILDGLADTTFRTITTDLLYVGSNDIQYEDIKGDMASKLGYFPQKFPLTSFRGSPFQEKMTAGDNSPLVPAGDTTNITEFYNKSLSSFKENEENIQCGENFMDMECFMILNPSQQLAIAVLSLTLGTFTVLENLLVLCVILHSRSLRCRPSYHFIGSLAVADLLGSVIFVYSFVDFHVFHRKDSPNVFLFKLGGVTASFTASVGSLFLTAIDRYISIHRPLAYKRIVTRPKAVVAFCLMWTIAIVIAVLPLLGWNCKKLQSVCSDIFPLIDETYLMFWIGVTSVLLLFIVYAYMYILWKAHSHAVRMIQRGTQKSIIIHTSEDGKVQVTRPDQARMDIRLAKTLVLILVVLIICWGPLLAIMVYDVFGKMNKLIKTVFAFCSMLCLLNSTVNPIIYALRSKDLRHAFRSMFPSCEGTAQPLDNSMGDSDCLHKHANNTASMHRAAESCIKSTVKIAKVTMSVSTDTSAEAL
# Sequence of Cannabinoid receptor 1 (Rattus norvegicus) (P20272 whole entry): as above
compound,measurement,setting,value
C=CCn1c2c(c3cc(C(=O)N4CCC(C)CC4)ccc31)CN(C1CCCC1)CC2,EC50,Cannabinoid receptor 1 [1],33 nM
same,Ki,Cannabinoid receptor 1 [2],9 nM
same,microsomal CLint,[3],93 µL/min/mg
CCOc1ccc(Cc2nc3cc(N(C)S(=O)(=O)c4cccs4)ccc3n2CC2CCCCC2)nc1,Kp,[4],0.07
same,Ki,Cannabinoid receptor 2,0.56 nM
same,EC50,Cannabinoid receptor 1 [1],6 nM
same,Ki,Cannabinoid receptor 1 [2],3 nM
same,microsomal CLint,[5],> 300 µL/min/mg
same,solubility,[6],< 10 µg/mL
same,microsomal CLint,[3],> 300 µL/min/mg
same,Papp,[7],0.6 ×10⁻⁶ cm/s
C=CCn1c2c(c3cc(C(=O)N4CCC(C)CC4)ccc31)CN(Cc1ccncc1)CC2,EC50,Cannabinoid receptor 1 [1],1360 nM
same,microsomal CLint,[3],> 300 µL/min/mg
CC1CCN(C(=O)c2ccc3c(c2)c2c(n3C)CCN(C3CCCC3)C2)CC1,EC50,Cannabinoid receptor 1 [1],77 nM
same,Ki,Cannabinoid receptor 1 [2],32 nM
C=CCn1c2c(c3cc(C(=O)N4CCC(C)CC4)ccc31)CN(Cc1ccccn1)CC2,EC50,Cannabinoid receptor 1 [1],5420 nM
CCCCCCC(C)(C)c1cc(O)c2c(c1)OC(C)(C)[C@@H]1CC=C(C(=O)O)C[C@@H]21 [LENABASUM],Kp,[4],0.3
CC1CCN(C(=O)c2ccc3c(c2)c2c(n3C(=O)N(C)C)CCN(C3CCOCC3)C2)CC1,Ki,Cannabinoid receptor 1 [2],2380 nM
CCOc1ccc(Cn2c3c(c4cc(C(=O)N5CCC(C)CC5)ccc42)CN(C2CCOCC2)CC3)cc1,EC50,Cannabinoid receptor 1 [1],53 nM
same,Ki,Cannabinoid receptor 1 [2],51 nM
C=CCn1c2c(c3cc(C(=O)N4CCC(C)CC4)ccc31)CN(CC1CC1)CC2,Emax,[8],47%
same,EC50,Cannabinoid receptor 1 [9],1440 nM
same,Kp,[4],0.74
same,Ki,Cannabinoid receptor 2,14 nM
same,EC50,Cannabinoid receptor 1 [1],768 nM
same,Ki,Cannabinoid receptor 1 [2],143 nM
same,microsomal CLint,[5],> 300 µL/min/mg
same,solubility,[6],3300 µg/mL
same,microsomal CLint,[3],66 µL/min/mg
same,Papp,[7],3 ×10⁻⁶ cm/s
CC1CCN(C(=O)c2ccc3c(c2)c2c(n3S(C)(=O)=O)CCN(C3CCCC3)C2)CC1,EC50,Cannabinoid receptor 1 [1],50 nM
same,Ki,Cannabinoid receptor 1 [2],36 nM
CC1CCN(C(=O)c2ccc3c(c2)c2c(n3S(=O)(=O)C(C)C)CCN(C3CCOCC3)C2)CC1,EC50,Cannabinoid receptor 1 [1],150 nM
same,Ki,Cannabinoid receptor 1 [2],170 nM
C=CCn1c2c(c3cc(C(=O)N4CCC(C)CC4)ccc31)CN(C1CCSC1)CC2 (stereo not given),EC50,Cannabinoid receptor 1 [1],5 nM
same,microsomal CLint,[3],> 300 µL/min/mg
CC1CCN(C(=O)c2ccc3c(c2)c2c(n3C)CCN(C3CCOCC3)C2)CC1,Ki,Cannabinoid receptor 1 [2],76 nM
same,IC50,[10],2600 nM
CCCS(=O)(=O)n1c2c(c3cc(C(=O)N4CCC(C)CC4)ccc31)CN(C1CCCC1)CC2,EC50,Cannabinoid receptor 1 [1],22 nM
same,Ki,Cannabinoid receptor 1 [2],22 nM
CCn1c2c(c3cc(C(=O)N4CCC(C)CC4)ccc31)CN(C1CCCC1)CC2,EC50,Cannabinoid receptor 1 [1],63 nM
same,Ki,Cannabinoid receptor 1 [2],34 nM
CC1CCN(C(=O)c2ccc3[nH]c4c(c3c2)CN(C2CCCC2)CC4)CC1,EC50,Cannabinoid receptor 1 [1],4250 nM
same,Ki,Cannabinoid receptor 1 [2],264 nM
CC1CCN(C(=O)c2ccc3c(c2)c2c(n3S(C)(=O)=O)CCN(C3CCOCC3)C2)CC1,EC50,Cannabinoid receptor 1 [1],473 nM
same,Ki,Cannabinoid receptor 1 [2],239 nM
CCCCCc1cc(O)c2c(c1)OC(C)(C)[C@@H]1CCC(C)=C[C@@H]21 [DRONABINOL],Kp,[4],1
same,solubility,[6],< 10 µg/mL
CC1CCN(C(=O)c2ccc3c(c2)c2c(n3S(=O)(=O)N(C)C)CCN(C3CCCC3)C2)CC1,EC50,Cannabinoid receptor 1 [1],26 nM
same,Ki,Cannabinoid receptor 1 [2],22 nM
CCCS(=O)(=O)n1c2c(c3cc(C(=O)N4CCC(C)CC4)ccc31)CN(C1CCOC1)CC2 (stereo not given),pKa,[11],5.8
same,Ki,Cannabinoid receptor 1 [2],320 nM
CCNS(=O)(=O)n1c2c(c3cc(C(=O)N4CCC(C)CC4)ccc31)CN(C1CCOCC1)CC2,Ki,Cannabinoid receptor 1 [2],424 nM
CCCCCOc1ccc(C(=O)c2cccc3ccccc23)c2ccccc12,Kp,[4],0.04
same,Ki,Cannabinoid receptor 2,19 nM
same,solubility,[6],< 10 µg/mL
C=CCn1c2c(c3cc(C(=O)N4CCC(C)CC4)ccc31)CN(C1CCOCC1)CC2,EC50,Cannabinoid receptor 1 [1],60 nM
same,microsomal CLint,[3],42 µL/min/mg
CCCn1c2c(c3cc(C(=O)N4CCC(C)CC4)ccc31)CN(C1CCOCC1)CC2,EC50,Cannabinoid receptor 1 [1],103 nM
same,Ki,Cannabinoid receptor 1 [2],58 nM
CCCC(=O)n1c2c(c3cc(C(=O)N4CCC(C)CC4)ccc31)CN(C1CCOCC1)CC2,EC50,Cannabinoid receptor 1 [12],117 nM
same,Ki,Cannabinoid receptor 1 [2],102 nM
same,Emax,Cannabinoid receptor 1 [13],17%
CC1CCN(C(=O)c2ccc3c(c2)c2c(n3S(=O)(=O)N(C)C)CCN(C3CCOCC3)C2)CC1,EC50,Cannabinoid receptor 1 [1],71 nM
same,Ki,Cannabinoid receptor 1 [2],110 nM
C=CCn1c2c(c3cc(C(=O)N4CCC(C)CC4)ccc31)CN(CC1CCCC1)CC2,EC50,Cannabinoid receptor 1 [1],115 nM
same,microsomal CLint,[3],> 300 µL/min/mg
CCCn1c2c(c3cc(C(=O)N4CCC(C)CC4)ccc31)CN(C1CCCC1)CC2,EC50,Cannabinoid receptor 1 [1],45 nM
same,Ki,Cannabinoid receptor 1 [2],15 nM
CC1CCN(C(=O)c2ccc3c(c2)c2c(n3S(=O)(=O)c3ccccc3)CCN(C3CCOCC3)C2)CC1,EC50,Cannabinoid receptor 1 [1],59 nM
same,Ki,Cannabinoid receptor 1 [2],31 nM
CCCS(=O)(=O)n1c2c(c3cc(C(=O)N4CCC(C)CC4)ccc31)CN(C1CCOCC1)CC2,EC50,Cannabinoid receptor 1 [1],129 nM
same,pKa,[11],7.3
same,Ki,Cannabinoid receptor 1 [2],115 nM
same,IC50,[10],2000 nM
CC1CCN(C(=O)c2ccc3c(c2)c2c(n3S(=O)(=O)n3ccnc3)CCN(C3CCOCC3)C2)CC1,Ki,Cannabinoid receptor 1 [2],592 nM
C=CCn1c2c(c3cc(C(=O)N4CCC(C)CC4)ccc31)CN(C1CCCCC1)CC2,EC50,Cannabinoid receptor 1 [1],60 nM
same,Ki,Cannabinoid receptor 1 [2],56 nM
same,microsomal CLint,[3],135 µL/min/mg
C=CCn1c2c(c3cc(C(=O)N4CCC(C)CC4)ccc31)CN(Cc1cccnc1)CC2,EC50,Cannabinoid receptor 1 [1],> 14000 nM
same,microsomal CLint,[3],> 300 µL/min/mg
C=CCn1c2c(c3cc(C(=O)N4CCC(C)CC4)ccc31)CN(Cc1ccccc1)CC2,EC50,Cannabinoid receptor 1 [1],103 nM
same,microsomal CLint,[3],> 300 µL/min/mg
CCS(=O)(=O)n1c2c(c3cc(C(=O)N4CCC(C)CC4)ccc31)CN(C1CCOC1)CC2 (stereo not given),pKa,[11],5.9
same,Ki,Cannabinoid receptor 1 [2],197 nM
same,IC50,[10],25000 nM
CCS(=O)(=O)n1c2c(c3cc(C(=O)N4CCC(C)CC4)ccc31)CN(C1CCCC1)CC2,EC50,Cannabinoid receptor 1 [1],11 nM
same,Ki,Cannabinoid receptor 1 [2],17 nM
Cn1c2c(c3cc(C(=O)N4CCCCC4)ccc31)CN(C1CCOCC1)CC2,Ki,Cannabinoid receptor 1 [2],226 nM
same,IC50,[10],18000 nM
